From ChEMBL document CHEMBL1955756, “Design and synthesis of novel sulfonamide-containing bradykinin hB(2) receptor antagonists. Synthesis and structure-relationships of α,α-tetrahydropyranylglycine” (Bioorg Med Chem, 2012)
Calls of active or inactive are those of the source. The rule behind the calls is not given here.

How the values were obtained:
B2 bradykinin receptor [1] = biological target: T1, B2 bradykinin receptor (Cavia porcellus, UniProt O70526); assay: Antagonist activity at guinea pig bradykinin B2 receptor in longitudinal smooth muscle assessed as inhibition of bradykinin-induced contractile responses; type: functional; settings: read-out: pA2 (converted)
T1 sequence (O70526 whole entry): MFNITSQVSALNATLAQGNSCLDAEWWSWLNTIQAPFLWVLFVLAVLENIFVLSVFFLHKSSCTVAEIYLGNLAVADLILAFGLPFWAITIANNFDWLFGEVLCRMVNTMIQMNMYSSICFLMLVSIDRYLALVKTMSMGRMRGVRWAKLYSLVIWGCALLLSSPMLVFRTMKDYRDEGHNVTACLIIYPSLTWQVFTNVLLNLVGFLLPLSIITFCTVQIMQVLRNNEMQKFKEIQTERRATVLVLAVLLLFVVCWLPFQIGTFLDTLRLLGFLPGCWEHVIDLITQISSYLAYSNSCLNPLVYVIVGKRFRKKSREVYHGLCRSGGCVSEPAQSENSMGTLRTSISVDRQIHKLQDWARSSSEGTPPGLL

B2 bradykinin receptor [2] = biological target: T2, B2 bradykinin receptor (Homo sapiens, UniProt P30411); assay: Antagonist activity at human bradykinin B2 receptor expressed in dhfr-deficient CHO cells assessed as inhibition of bradykinin-induced inositol monophosphate accumulation preincubated for 15 mins prior bradykinin induction measured after 40 mins by liquid scintillation spectrometry; type: functional, cell-based; settings: read-out: pA2 (converted)
T2 sequence (P30411 whole entry): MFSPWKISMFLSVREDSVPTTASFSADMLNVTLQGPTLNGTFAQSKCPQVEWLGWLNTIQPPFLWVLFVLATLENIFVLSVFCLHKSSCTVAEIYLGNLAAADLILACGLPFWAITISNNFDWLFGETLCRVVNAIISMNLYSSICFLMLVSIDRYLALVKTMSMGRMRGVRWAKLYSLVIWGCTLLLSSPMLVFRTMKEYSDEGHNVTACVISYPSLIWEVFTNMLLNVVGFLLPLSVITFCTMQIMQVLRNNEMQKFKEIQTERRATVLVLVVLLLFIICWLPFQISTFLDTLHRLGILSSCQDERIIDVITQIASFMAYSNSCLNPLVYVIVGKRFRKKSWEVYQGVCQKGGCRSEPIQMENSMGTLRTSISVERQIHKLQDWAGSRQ
Summary of the method: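 CHOdhfr-/hB2R cells (1.8×10^5/well) plated overnight at 37 °C, labelled 24 h with myo-[3H]inositol (1 uCi/well). Antagonist pre-incubation 15 min, then BK 1×10^-11 to 1×10^-5 M for 40 min at 37 °C in Hepes pH 7.4 buffer with 25 mM LiCl. IP1 radioactivity by liquid scintillation. Agonist curves fitted for EC50; pA2 = log(CR−1) − log[antagonist].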

Cavia porcellus = assay: Inhibition of bradykinin-induced bronchoconstriction in anesthetized Dunkin-Hartley guinea pig at […], it 5 mins prior bradykinin-induction for every 30 mins up to 210 mins; type: functional, organism-based
Summary of the method: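 Anaesthetized male Dunkin Hartley guinea pigs, 350–400 g. Compound given intratracheally, then repeated iv BK challenges (10 nmol/kg) with bronchoconstriction recorded.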

B2 bradykinin receptor [3] = biological target: T2, B2 bradykinin receptor; assay: Displacement of [3H]-Bradykinin from human bradykinin B2 receptor expressed in CHO cells membrane after 60 mins by scintillation counting; type: cell membranes
B1 bradykinin receptor = biological target: T3, B1 bradykinin receptor (Homo sapiens, UniProt P46663); assay: Displacement of [3H][desArg9]Lys-Bradykinin from human bradykinin B1 receptor expressed in CHO cells; type: cell-based
T3 sequence (P46663 whole entry): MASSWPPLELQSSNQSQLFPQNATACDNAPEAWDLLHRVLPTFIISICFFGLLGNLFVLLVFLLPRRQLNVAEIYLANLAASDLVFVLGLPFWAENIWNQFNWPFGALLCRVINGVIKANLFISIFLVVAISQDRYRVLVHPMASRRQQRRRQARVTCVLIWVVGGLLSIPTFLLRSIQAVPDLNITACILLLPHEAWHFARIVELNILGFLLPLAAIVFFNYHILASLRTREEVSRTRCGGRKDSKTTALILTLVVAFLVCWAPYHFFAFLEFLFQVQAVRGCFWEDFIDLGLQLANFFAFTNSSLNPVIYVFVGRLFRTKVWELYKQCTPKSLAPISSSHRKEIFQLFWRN

Cc1cc(C)c2cccc(OCc3c(Cl)ccc(S(=O)(=O)NC4(C(=O)N5CCN(C(=O)CCCC[N+](C)(C)C)CC5)CCOCC4)c3Cl)c2n1
Kb (B2 bradykinin receptor [1]): 0.0631 nM
Kb (B2 bradykinin receptor [2]): 0.316 nM
inhibition (Cavia porcellus): inactive
Ki (B2 bradykinin receptor [3]): 0.0794 nM
Ki (B1 bradykinin receptor): > 10000 nM
